MrgX1 ag: agonists of human MrgX1 receptor, primary screen, HEK293 cells, Fluo-4 calcium flux; Mas-related G-protein coupled receptor member X1 (Homo sapiens), Q96LB2; AID 588627, 2011; actives 0.44% (n = 310,000); B-score at 10 µM; Fluo-4 calcium fluorescence, agonist mode; hits give high values;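 active = calcium response B-score plate-corrected fluorescence ratio at least 3 library SD, with starting fluorescence B-score inside 5 SD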
Target sequence (Q96LB2 whole entry, looked up): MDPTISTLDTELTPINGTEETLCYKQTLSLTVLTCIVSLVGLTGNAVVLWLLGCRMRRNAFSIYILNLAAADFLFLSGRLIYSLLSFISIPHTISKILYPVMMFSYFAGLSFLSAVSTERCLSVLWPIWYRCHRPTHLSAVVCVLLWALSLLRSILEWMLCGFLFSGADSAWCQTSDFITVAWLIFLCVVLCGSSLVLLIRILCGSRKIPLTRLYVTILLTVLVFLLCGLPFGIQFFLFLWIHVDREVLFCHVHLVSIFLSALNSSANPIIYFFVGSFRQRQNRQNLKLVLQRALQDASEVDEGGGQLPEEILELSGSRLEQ
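Assay system: stable human MrgX1 HEK293 cell line. Quantity: 15,000 cells per well. Schedule: cells plated overnight, dye loaded 0.5 h 37 °C, 0.5 h room temperature. Detection: Fluo-4 NW calcium-flux fluorescence, kinetic read. Read-out basis: peak-minus-minimum fluorescence over baseline, converted to B scores. Control set: positive and negative control wells on each plate.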
RGS4 act: RGS4 potentiators or activators, primary screen, cell-based, HEK293 M3R inducible RGS4, calcium flux. AID 463111, 2010. carbachol calcium flux Fluo4; hits give low values. actives 0.92% (n = 310,000). B-score at 10 µM;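 active = B-score of the integrated calcium signal more than 4 SD below the library mean, with starting fluorescence not abnormally high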;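 also: negative B-score means reduced calcium response which marks RGS4 activation or potentiation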
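Material: M3R-expressing HEK293 line, RGS4 induced by doxycycline | Schedule: Overnight RGS4 induction, 30 min dye load 37 °C, 20 min compound RT | Measured by: Fluo4 fluorescence kinetic imaging of calcium | Read-out: Integrated calcium ratio converted to B score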
MrgX1 allo act: positive allosteric modulators of MrgX1, primary screen, HEK293 cells, Fluo-4 calcium flux | Mas-related G-protein coupled receptor member X1 (Homo sapiens), Q96LB2 | FDSS; hits give high values | B-score at 10 µM | actives 0.63% (n = 310,000);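 active = plate-corrected calcium response at least 3 library SD above typical, normal starting fluorescence, not activating the receptor alone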;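 also: compound read alongside a low EC10 to EC30 dose of BAM8-22 agonist; peak minus trough fluorescence over baseline measured at the second addition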
MrgX1 antag: antagonists of human MrgX1 receptor, primary screen, HEK293 cells, Fluo-4 calcium flux; BAM8-22 antagonism; hits give low values; B-score at 10 µM; actives 1.3% (n = 310,000); AID 588676, 2011;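 active = calcium-response B-score plate-corrected more than 3 library SD below zero, starting fluorescence within 5 deviations, no agonist response on first addition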;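 also: peak minus trough fluorescence over baseline after final BAM8-22 challenge near maximal dose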
RGS4 inh: RGS4 inhibitors, primary screen, cell-based, HEK293 M3R inducible RGS4, calcium flux; Regulator of G-protein signaling 4 (Homo sapiens), P49798; Fluo-4 calcium flux; hits give high values; triggered by carbachol at its EC20; B-score at 10 µM; actives 0.45% (n = 310,000);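 active = B-score, a plate-corrected calcium signal, over three deviations above library mean, with baseline fluorescence within five deviations of library mean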;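 also: RGS4 expression induced by doxycycline in cells with stable M3 receptor; B-score is computed from the integrated fluorescence ratio over baseline after carbachol; higher B-score means a larger calcium signal and so more RGS4 inhibition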
Target sequence (P49798 whole entry, looked up): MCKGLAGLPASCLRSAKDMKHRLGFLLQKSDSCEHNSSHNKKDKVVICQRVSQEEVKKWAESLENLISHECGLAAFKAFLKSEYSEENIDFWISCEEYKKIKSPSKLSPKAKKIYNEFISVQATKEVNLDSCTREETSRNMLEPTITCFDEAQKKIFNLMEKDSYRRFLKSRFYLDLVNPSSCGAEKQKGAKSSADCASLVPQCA
RGS4 activ val: reduced carbachol calcium response, RGS4-induced M3R cells, confirmation, RGS4 activator project, cell-based, HEK293 M3R/RGS4 inducible, calcium flux, duplicate. shares compounds with RGS4 act. carbachol calcium flux Fluo4. inhibition, % at 10 µM. actives 89% (n = 1,100);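 active = inhibition above 3 SD of the buffer control wells, cut at about 41% in these data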;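 also: signal is the integrated peak-minus-minimum Fluo4 fluorescence over baseline ratio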
M3R Ca counter: activity in cells without induced RGS4 expression; shares compounds with RGS4 act; HEK293 M3R non-induced RGS4, Fluo4 calcium flux; after carbachol challenge at its EC90; inhibition, % at 10 µM; actives 82% (n = 1,100); AID 602283;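 active = inhibition exceeding 3 SD of buffer-only control wells, cut at about 26% in these data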;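 also: percent drop in integrated peak-minus-baseline over baseline Fluo4 ratio after carbachol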
An asterisk follows results filed as active; i = inactive; . = not tested or not shown. In the library only some 3.5% were active in any assay of this set; here they are far more common.

SMILES | MrgX1 ag | RGS4 act | MrgX1 allo act | MrgX1 antag | RGS4 inh | RGS4 activ val | M3R Ca counter
CCOC(=O)N1CCC(NC(=O)c2ccc(CS(=O)(=O)c3ccccc3C)o2)CC1 | i | i | i | i | i | . | .
Cc1ccc(Cl)cc1N1CCN(C(=S)NCCc2ccccc2)CC1 | i | -12* | i | i | i | 94* | 67*
CCCCN(C(=O)CSCC(=O)Nc1ccc(OC)cc1)c1c(N)n(Cc2ccccc2)c(=O)[nH]c1=O | i | i | i | i | i | . | .
O=C(Nc1cccc(-c2cn3c(n2)SCC3)c1)c1ccc2ccccc2n1 | i | i | i | i | i | . | .
O=C1CCCN1CCCNCC(=O)N1c2ccccc2Sc2ccccc21 | i | -9.4* | i | i | i | 85* | 55*
Cc1ccc(NNC(=O)c2ccno2)cc1Cl | i | i | i | i | i | . | .
Cc1ccccc1Cn1c(C(=O)OC(C)C)cc2c1ccn2C | i | -8* | i | i | i | 90* | 50*
O=C(O)CN1C(=O)/C(=C/c2cccc(Cl)c2)Oc2ccccc21 | i | i | i | i | i | . | .
COc1cc(C)ccc1S(=O)(=O)N1CCN(C23CC4CC(CC(C4)C2)C3)CC1 | i | -8.9* | i | i | i | 92* | 80*
CCCCNc1c2c3c(cccc3n(C)c1=O)C(=O)c1ccccc1-2 | i | -12* | i | i | i | 100* | 97*
COc1ccc(NC(=O)CC2C(=O)N(c3ccc(F)cc3)C(=S)N2NC(=O)c2ccc(Cl)cc2)cc1 (centres undefined) | i | -11* | i | i | i | 0 | 0
CN1CCN(C(=O)CSc2nc(-c3cccs3)cc(-c3cccs3)c2C#N)CC1 | i | i | i | i | i | . | .
Cc1cc(C)c2[nH]c(C)c(CN3CCCCCC3)c(=O)c2c1 | i | -11* | i | i | i | 42* | 84*
CCCc1nc2ccccc2c(C(=O)OCC(=O)N2CCc3ccccc32)c1CC | i | -8.6* | i | i | i | 84* | 84*
COc1ccc(/C=N/NC(=O)c2cc(C(C)(C)C)[nH]n2)cc1COc1ccc(F)cc1F | i | -12* | i | i | i | 74* | 27*
Cc1nc2nc(SCC(=O)NCCCN3CCCCCC3)nn2c(C)c1Cc1ccccc1Cl | i | -7.9* | i | i | i | 82* | 45*
Fc1cccc(-c2cc3nc4c(c(NCc5ccco5)n3n2)CCCC4)c1 | i | -8.1* | i | i | i | 86* | 45*
COc1cccc(CN(C)C(=O)c2cc(-c3ccc(OC)c(OC)c3)nc3ccccc23)c1 | i | -9.8* | i | i | i | 66* | 28*
CC(O)(C#CCN1CCCCCC1)c1ccccc1 (centres undefined) | i | -9.8* | i | i | i | 66* | 84*
CCN(CC)c1ccc(NC(=O)CNCc2ccccc2Cl)c(C)c1 | i | i | i | i | i | . | .
COc1ccc(OC)c(-c2csc(NC(=O)c3ccc(F)cc3)n2)c1 | i | -8.3* | i | i | i | 82* | 52*
CCN(CC#CCC(O)(c1ccccc1)c1ccccc1)C(C)C | i | -8.3* | i | i | i | 79* | 30*
Oc1ccc(Nc2nc(N3CCCC3)c3ccccc3n2)cc1 | i | -8.2* | i | i | i | 91* | 65*
Cc1ccc(C(=O)NCc2ccc3c(c2)OCO3)o1 | i | i | i | i | i | . | .
Nc1nc(NC(=O)CCC(=O)O)nn1-c1ccccc1 | i | i | i | i | i | . | .
SMILES | MrgX1 ag | RGS4 act | MrgX1 allo act | MrgX1 antag | RGS4 inh | RGS4 activ val | M3R Ca counter
N=C1c2ccccc2CN1c1ccc(S(=O)(=O)N2CCCCC2)cc1 | i | -8.8* | i | i | i | 75* | 36*
Cc1ccc2nc(Cl)c3cc(C(=O)NCCCN4CCCC4)sc3c2c1 | i | -7.6* | i | i | i | 65* | 40*
CC(C)=C1C(=O)NN(c2ccc(F)c(Cl)c2)C1=O | i | i | i | i | i | . | .
COc1ccc(C(CNC(=O)c2cccc(S(=O)(=O)Nc3ccc(C)cc3)c2)N2CCOCC2)cc1 (centres undefined) | i | i | i | i | i | . | .
O=C1C(NS(=O)(=O)c2cccs2)=C(N2CCN(Cc3ccccc3)CC2)C(=O)c2ccccc21 | i | -8.1* | i | i | i | 63* | 0
O=C(NC(=S)Nc1ccccc1N1CCN(C(=O)c2ccccc2)CC1)c1ccccc1F | i | -8* | i | i | i | 68* | 0
CC(NS(=O)(=O)OCC(Cl)(Cl)Cl)c1ccc(C(C)(C)C)cc1 (centres undefined) | i | -8* | i | i | i | 91* | 94*
CCSc1nnc2n(-c3ccc(OC)cc3)c(=O)c3c4c(sc3n12)CCCC4 | i | i | i | i | i | . | .
CCOc1ccc(OCCCC(=O)N(C)CC(=O)Nc2ccc(N3CCOCC3)cc2)cc1 | i | i | i | i | i | . | .
CC1=C(C(=O)Nc2ccccc2)C(c2ccco2)C(C#N)=C(SCc2ccccc2)N1 (centres undefined) | i | i | i | i | i | . | .
CN1/C(=C\C(=O)Nc2ccc(Br)cc2)C(C)(C)c2ccccc21 | i | -9.2* | i | i | i | 92* | 96*
COc1ccc(NC(=O)c2ccc(NC(=O)c3cccs3)cc2)cc1 | i | i | i | i | i | . | .
CC1CCN(CC(=O)Nc2ccccc2-c2ccccc2)CC1 | i | -9.1* | i | i | i | 92* | 61*
CC(=O)c1cccc(NS(=O)(=O)N2CCOCC2)c1 | i | i | i | i | i | . | .
CC1CCN(CCCCOc2ccc(C(C)(C)C)cc2)CC1 | i | -9.6* | i | i | i | 93* | 60*

Compound activity as filed in PubChem.
